Experimental data published in ChEMBL document CHEMBL5705886, “GSK1070916, a potent Aurora B/C kinase inhibitor with broad antitumor activity in tissue culture cells and human tumor xenograft models” (Mol Cancer Ther, 2009).
The source made the active and inactive calls. The rule behind the calls is not given here.

Tests used:
EB2 = test: Antiproliferative activity against human EB2 cells assessed as inhibition of cell viability measured for 6 to 7 days by cell titer glo assay; type: functional, cell-based
Method in brief: (§1)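 Tumor lines plated in recommended growth media, overnight at 37°C, 5% CO2, then given serial dilutions; a T=0 plate read with CellTiter-Glo at dosing. After 6–7 d of exposure, viability read by CellTiter-Glo luminescence. No-cell wells subtracted, data expressed as % of DMSO control.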

MDA-MB-231 = test: Antiproliferative activity against human MDA-MB-231 cells assessed as inhibition of cell viability measured for 6 to 7 days by cell titer glo assay; type: functional, cell-based
Method in brief: (§2)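 Cells seeded in recommended growth medium, incubated overnight at 37°C in 5% CO2, then exposed to serial dilutions of inhibitor for 6–7 d. A parallel plate was read with CellTiter-Glo at compound addition as a T=0 value. The luminescent viability readout had no-cell background subtracted and was expressed as % of DMSO control.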

COLO 205 = test: Induction of apoptosis in human COLO 205 cells assessed as caspase-3 cleavage at 10 nmol/L incubated for 24 hrs by Western blot analysis; type: functional, cell-based
[1] = Antiproliferative activity against human BDCM cells assessed as inhibition of cell viability measured for 6 to 7 days by cell titer glo assay; type: functional, cell-based; method in brief: as §1
L-428 = test: Antiproliferative activity against human L-428 cells assessed as inhibition of cell viability measured for 6 to 7 days by cell titer glo assay; type: functional, cell-based; method in brief: as §2
THP-1 = test: Antiproliferative activity against human THP-1 cells assessed as inhibition of cell viability measured for 6 to 7 days by cell titer glo assay; type: functional, cell-based
Method in brief: (§3)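 Cells seeded in recommended growth medium, held overnight at 37°C in 5% CO2, then exposed to serial dilutions of inhibitor for 6–7 d. A time-zero plate was read with CellTiter-Glo at dosing. Luminescent viability read at the end. No-cell wells subtracted as background, data expressed as percent of DMSO control.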

[2] = Antiproliferative activity against human CRO-AP5 cells assessed as inhibition of cell viability measured for 6 to 7 days by cell titer glo assay; type: functional, cell-based; method in brief: as §1
[3] = Antiproliferative activity against human F-36P cells assessed as inhibition of cell viability measured for 6 to 7 days by cell titer glo assay; type: functional, cell-based; method in brief: as §1
EM-2 = test: Antiproliferative activity against human EM-2 cells assessed as inhibition of cell viability measured for 6 to 7 days by cell titer glo assay; type: functional, cell-based; method in brief: as §1
COLO-320-HSR = test: Antiproliferative activity against human COLO 320HSR cells assessed as inhibition of cell viability measured for 6 to 7 days by cell titer glo assay; type: functional, cell-based; method in brief: as §1
[4] = Antiproliferative activity against human BC-2 cells assessed as inhibition of cell viability measured for 6 to 7 days by cell titer glo assay; type: functional, cell-based; method in brief: as §1
HCT-116 = test: Antiproliferative activity against human HCT-116 cells assessed as inhibition of cell viability measured for 6 to 7 days by cell titer glo assay; type: functional, cell-based; method in brief: as §1
MC-CAR = test: Antiproliferative activity against human MC-CAR cells assessed as inhibition of cell viability measured for 6 to 7 days by cell titer glo assay; type: functional, cell-based; method in brief: as §2
CCRF-CEM = test: Antiproliferative activity against human CCRF-CEM cells assessed as inhibition of cell viability measured for 6 to 7 days by cell titer glo assay; type: functional, cell-based; method in brief: as §1
PC-3 = test: Antiproliferative activity against human PC-3 cells assessed as inhibition of cell viability measured for 6 to 7 days by cell titer glo assay; type: functional, cell-based; method in brief: as §3
RKO = test: Antiproliferative activity against human RKO cells assessed as inhibition of cell viability measured for 6 to 7 days by cell titer glo assay; type: functional, cell-based; method in brief: as §3
[5] = Antiproliferative activity against human RCH-ACV cells assessed as inhibition of cell viability measured for 6 to 7 days by cell titer glo assay; type: functional, cell-based; method in brief: as §3
KG-1 = test: Antiproliferative activity against human KG-1 cells assessed as inhibition of cell viability measured for 6 to 7 days by cell titer glo assay; type: functional, cell-based; method in brief: as §2
GA-10 = test: Antiproliferative activity against human GA-10 cells assessed as inhibition of cell viability measured for 6 to 7 days by cell titer glo assay; type: functional, cell-based; method in brief: as §1
ASPC1 = test: Antiproliferative activity against human ASPC1 cells assessed as inhibition of cell viability measured for 6 to 7 days by cell titer glo assay; type: functional, cell-based; method in brief: as §1
SW1417 = test: Antiproliferative activity against human SW1417 cells assessed as inhibition of cell viability measured for 6 to 7 days by cell titer glo assay; type: functional, cell-based; method in brief: as §3
[6] = Antiproliferative activity against human MJ cells assessed as inhibition of cell viability measured for 6 to 7 days by cell titer glo assay; type: functional, cell-based; method in brief: as §2
K562 = test: Antiproliferative activity against human K562 cells assessed as inhibition of cell viability measured for 6 to 7 days by cell titer glo assay; type: functional, cell-based; method in brief: as §2
NOMO-1 = test: Antiproliferative activity against human NOMO-1 cells assessed as inhibition of cell viability measured for 6 to 7 days by cell titer glo assay; type: functional, cell-based; method in brief: as §3
A498 = test: Antiproliferative activity against human A498 cells assessed as inhibition of cell viability measured for 6 to 7 days by cell titer glo assay; type: functional, cell-based; method in brief: as §1
T47D = test: Antiproliferative activity against human T47D cells assessed as inhibition of cell viability measured for 6 to 7 days by cell titer glo assay; type: functional, cell-based; method in brief: as §3
WiDr = test: Antiproliferative activity against human WiDr cells assessed as inhibition of cell viability measured for 6 to 7 days by cell titer glo assay; type: functional, cell-based
[7] = Toxicity in SCID nude mouse xenografted with human MCF7 cells assessed as body weight loss at 50 to 100 mg/kg, ip administered once daily for 5 consecutive days with 2 days off scheduled for 3 cycles measured upto 60 days; type: organism-based; settings: in vivo, 1440 h, dose 50-100 mg/kg, time < 60 day
A549 = test: Effect on cell cycle distribution in human A549 cells assessed as increase in 4N DNA content at 2 to 5000 nM incubated for 24 to 72 hrs by flow cytometry based analysis; type: functional; settings: dose 2-5000 nM, time 24-72 hrs
U2OS = test: Antiproliferative activity against human U2OS cells assessed as inhibition of cell viability measured for 6 to 7 days by cell titer glo assay; type: functional, cell-based
[8] = Toxicity in SCID nude mouse xenografted with human K562 cells assessed as drug tolerance at 100 mg/kg, ip administered once daily for 5 consecutive days with 2 days off scheduled for 3 cycles measured upto 60 days; type: organism-based; settings: in vivo, 1440 h, time < 60 day
SUP-B15 = test: Antiproliferative activity against human SUP-B15 cells assessed as inhibition of cell viability measured for 6 to 7 days by cell titer glo assay; type: functional, cell-based; method in brief: as §3
NCI-H1299 = test: Antiproliferative activity against human NCI-H1299 cells assessed as inhibition of cell viability measured for 6 to 7 days by cell titer glo assay; type: functional, cell-based; method in brief: as §2
HT-29 = test: Antiproliferative activity against human HT-29 cells assessed as inhibition of cell viability measured for 6 to 7 days by cell titer glo assay; type: functional, cell-based; method in brief: as §2
OVCAR-8 = test: Antiproliferative activity against human OVCAR-8 cells assessed as inhibition of cell viability measured for 6 to 7 days by cell titer glo assay; type: functional, cell-based; method in brief: as §3
SW48 = test: Antiproliferative activity against human SW48 cells assessed as inhibition of cell viability measured for 6 to 7 days by cell titer glo assay; type: functional, cell-based; method in brief: as §3
KCL-22 = test: Antiproliferative activity against human KCL-22 cells assessed as inhibition of cell viability measured for 6 to 7 days by cell titer glo assay; type: functional, cell-based; method in brief: as §2

CCn1cc(-c2ccnc3[nH]c(-c4cccc(CN(C)C)c4)cc23)c(-c2ccc(NC(=O)N(C)C)cc2)n1 [GSK-1070916]
EC50 (EB2): 2 nM | EC50 (MDA-MB-231): 11 nM | Activity (COLO 205): Active | EC50 [1]: 26 nM | EC50 (L-428): 31 nM | EC50 (THP-1): 5 nM | EC50 [2]: 3 nM | EC50 [3]: 10 nM | EC50 (EM-2): 4 nM | EC50 (COLO-320-HSR): 92 nM | EC50 [4]: 75 nM | EC50 (HCT-116): 8 nM | EC50 (MC-CAR): 9 nM | EC50 (CCRF-CEM): 7 nM | EC50 (PC-3): 11 nM | EC50 (RKO): 7 nM | EC50 [5]: 4 nM | EC50 (KG-1): 32 nM | EC50 (GA-10): 4 nM | EC50 (ASPC1): 2 nM | EC50 (SW1417): 19 nM | EC50 [6]: 7 nM | EC50 (K562): 13 nM | EC50 (NOMO-1): 2 nM | EC50 (A498): 33 nM | EC50 (T47D): 13 nM | EC50 (WiDr): 3 nM | Activity [7]: Toxic | Activity (A549): Active | EC50 (U2OS): 34 nM | Activity [8]: Toxic | EC50 (SUP-B15): 2 nM | EC50 (NCI-H1299): 23 nM | EC50 (HT-29): 10 nM | EC50 (OVCAR-8): 30 nM | EC50 (SW48): 2 nM | EC50 (KCL-22): 5 nM
